From ChEMBL document CHEMBL1139422, “Design, synthesis and biological evaluation of novel compounds with conjugated structure as anti-tumor agents” (Bioorg Med Chem, 2008)
Activity calls are given as the source filed them. The rule behind the calls is not given here.

Legend:
PC-3 = assay: Antiproliferative activity against human PC3 cells after 48 hrs by MTT assay; assay type: functional, cell-based; conditions: PC-3, 48 h
Summary of the method: (§1)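 Cells seeded at 4000/well; compounds (10 mg/mL DMSO stock, diluted in medium) added 24 h after seeding, in duplicate. Incubation 48 h at 37 °C, 5% CO2. MTT (20 µL of 5 mg/mL in PBS) then added for 4 h at 37 °C, and the signal read at 570 nm.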

HCT-116 = assay: Antiproliferative activity against human HCT116 cells after 48 hrs by MTT assay; assay type: functional, cell-based; conditions: HCT-116, 48 h; summary of the method: as §1
HepG2 = assay: Antiproliferative activity against human HepG2 cells after 48 hrs by MTT assay; assay type: functional, cell-based; conditions: HepG2, 48 h; summary of the method: as §1
Histone deacetylase 1 = Histone deacetylase 1 (Homo sapiens, UniProt Q13547); assay: Inhibition of human recombinant HDAC1 using Fluor de Lys as substrate by fluorimetric assay
Histone deacetylase 1, sequence (Q13547 whole entry): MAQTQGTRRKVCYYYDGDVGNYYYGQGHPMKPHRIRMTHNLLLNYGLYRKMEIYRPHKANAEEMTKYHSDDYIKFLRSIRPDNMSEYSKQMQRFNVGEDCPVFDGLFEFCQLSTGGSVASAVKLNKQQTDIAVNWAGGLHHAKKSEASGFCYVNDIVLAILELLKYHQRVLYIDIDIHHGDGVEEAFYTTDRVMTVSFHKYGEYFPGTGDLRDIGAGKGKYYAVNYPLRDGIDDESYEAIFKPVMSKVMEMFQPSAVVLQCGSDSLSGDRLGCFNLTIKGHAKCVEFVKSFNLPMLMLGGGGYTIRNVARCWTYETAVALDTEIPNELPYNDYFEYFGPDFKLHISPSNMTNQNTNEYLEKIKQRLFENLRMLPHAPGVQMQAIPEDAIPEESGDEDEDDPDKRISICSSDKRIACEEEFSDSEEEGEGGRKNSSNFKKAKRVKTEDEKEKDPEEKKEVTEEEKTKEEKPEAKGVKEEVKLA
Summary of the method: (§2)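 Purified recombinant HDAC1 or HDAC4 was incubated with acetylated-lysine Fluor de Lys substrate, with or without inhibitor. Developer was then added to give the fluorophore, and fluorescence was read. IC50 values are means of at least three experiments. SI is IC50(HDAC1)/IC50(HDAC4).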

Histone deacetylase 4 = Histone deacetylase 4 (Homo sapiens, UniProt P56524); assay: Inhibition of human recombinant HDAC4 using Fluor de Lys as substrate by fluorimetric assay; summary of the method: as §2
Histone deacetylase 4, sequence (P56524 whole entry): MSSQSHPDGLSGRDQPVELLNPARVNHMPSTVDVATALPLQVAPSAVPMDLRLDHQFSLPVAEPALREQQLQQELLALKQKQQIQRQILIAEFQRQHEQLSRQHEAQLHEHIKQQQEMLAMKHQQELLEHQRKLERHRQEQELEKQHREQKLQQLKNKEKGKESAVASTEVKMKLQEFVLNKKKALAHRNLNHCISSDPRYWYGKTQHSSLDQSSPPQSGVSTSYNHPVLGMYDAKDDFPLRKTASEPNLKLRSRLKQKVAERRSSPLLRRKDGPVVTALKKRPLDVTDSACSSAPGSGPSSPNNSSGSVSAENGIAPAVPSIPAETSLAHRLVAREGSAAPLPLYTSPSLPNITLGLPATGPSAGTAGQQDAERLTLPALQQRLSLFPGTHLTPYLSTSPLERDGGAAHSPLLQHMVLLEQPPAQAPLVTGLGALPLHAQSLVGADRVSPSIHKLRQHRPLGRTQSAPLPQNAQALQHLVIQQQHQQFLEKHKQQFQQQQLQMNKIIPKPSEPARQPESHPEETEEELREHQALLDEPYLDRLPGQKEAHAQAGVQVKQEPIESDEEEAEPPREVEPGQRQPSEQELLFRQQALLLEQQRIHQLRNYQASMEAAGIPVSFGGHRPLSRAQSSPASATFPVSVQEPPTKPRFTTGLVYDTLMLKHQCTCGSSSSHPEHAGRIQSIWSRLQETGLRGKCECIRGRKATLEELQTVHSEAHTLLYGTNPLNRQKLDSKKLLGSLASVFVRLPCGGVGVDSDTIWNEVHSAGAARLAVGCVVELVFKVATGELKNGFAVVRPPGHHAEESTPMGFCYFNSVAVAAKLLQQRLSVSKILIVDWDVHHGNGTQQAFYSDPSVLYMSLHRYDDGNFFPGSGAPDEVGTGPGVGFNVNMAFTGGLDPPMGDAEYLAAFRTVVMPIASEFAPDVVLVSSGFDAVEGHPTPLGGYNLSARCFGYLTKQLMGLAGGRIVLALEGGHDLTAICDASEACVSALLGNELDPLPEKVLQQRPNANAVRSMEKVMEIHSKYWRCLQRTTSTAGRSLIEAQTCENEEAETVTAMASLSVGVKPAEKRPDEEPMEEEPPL

Homo sapiens = species: Homo sapiens; assay: Selectivity index, ratio of IC50 for human recombinant HDAC1 to IC50 for human recombinant HDAC4; summary of the method: as §2
Histone deacetylase = assay: Inhibition of human recombinant HDAC by fluorimetric assay; assay type: protein assay
U-937 [1] = assay: Induction of apoptosis in human U937 cells assessed as caspase 3 activation at 5 uM after 30 hrs by FACS analysis; assay type: functional, cell-based
Summary of the method: (§3)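 U937 cells were grown in supplemented RPMI at 200,000 cells/mL. Compounds in DMSO were given at 5 µM for 24 h or 30 h, or at 0.5 µM for 28 h. Apoptosis was analysed by FACS. Values are means of independent duplicates.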

U-937 [2] = assay: Increase in granulocytic differentiation in human U937 cells assessed as CD11c expression at 5 uM after 30 hrs by FACS analysis; assay type: functional, cell-based
Summary of the method: (§4)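 U937 cells were grown in RPMI with 10% FCS, 10 mM Hepes and 2 mM glutamine at 200,000 cells/mL. Compounds in DMSO were given for 30 h (5 µM) or 28 h (0.5 µM). Cells were stained for surface antigen for 30 min at 4 °C in the dark, washed, and resuspended in PBS with propidium iodide. PI-positive cells were excluded from the FACS analysis. Values are means of independent quadruplicates.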

U-937 [3] = assay: Induction of monocytic differentiation in human U937 cells assessed as CD14 expression at 5 uM after 30 hrs by FACS analysis; assay type: functional, cell-based; summary of the method: as §4
A549 = assay: Antiproliferative activity against human A549 cells after 48 hrs by MTT assay; assay type: functional, cell-based; conditions: A549, 48 h; summary of the method: as §1
U-937 [4] = assay: Cell cycle arrest in human U937 cells assessed as accumulation at S phase at 5 uM after 24 hrs by flow cytometry; assay type: functional, cell-based
Summary of the method: (§5)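 U937 cells were grown in RPMI with 10% FCS, penicillin/streptomycin, amphotericin-B, 10 mM Hepes and 2 mM glutamine, and held at 200,000 cells/mL. Cells were treated 24 h with compounds in DMSO. 2.5×10^5 cells were resuspended in hypotonic buffer (0.1% Triton X-100, 0.1% sodium citrate, 50 µg/mL PI, RNase A) for 30 min in the dark, then analysed by flow cytometry. Values are means of independent duplicates.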

U-937 [5] = assay: Induction of apoptosis in human U937 cells assessed as caspase 3 activation at 5 uM after 24 hrs by FACS analysis; assay type: functional, cell-based; summary of the method: as §3
U-937 [6] = assay: Cell cycle arrest in human U937 cells assessed as accumulation at G1 phase at 5 uM after 24 hrs by flow cytometry; assay type: functional, cell-based; summary of the method: as §5
[7] = biological target: T1, Protein deacetylase HDAC6 (Homo sapiens) (UniProt Q9UBN7); assay: Inhibition of HDAC6 in human U937 cells assessed as induction of alpha-tubulin acetylation after 24 hrs by Western blot analysis; assay type: cell-based; conditions: U-937
T1 sequence (whole entry): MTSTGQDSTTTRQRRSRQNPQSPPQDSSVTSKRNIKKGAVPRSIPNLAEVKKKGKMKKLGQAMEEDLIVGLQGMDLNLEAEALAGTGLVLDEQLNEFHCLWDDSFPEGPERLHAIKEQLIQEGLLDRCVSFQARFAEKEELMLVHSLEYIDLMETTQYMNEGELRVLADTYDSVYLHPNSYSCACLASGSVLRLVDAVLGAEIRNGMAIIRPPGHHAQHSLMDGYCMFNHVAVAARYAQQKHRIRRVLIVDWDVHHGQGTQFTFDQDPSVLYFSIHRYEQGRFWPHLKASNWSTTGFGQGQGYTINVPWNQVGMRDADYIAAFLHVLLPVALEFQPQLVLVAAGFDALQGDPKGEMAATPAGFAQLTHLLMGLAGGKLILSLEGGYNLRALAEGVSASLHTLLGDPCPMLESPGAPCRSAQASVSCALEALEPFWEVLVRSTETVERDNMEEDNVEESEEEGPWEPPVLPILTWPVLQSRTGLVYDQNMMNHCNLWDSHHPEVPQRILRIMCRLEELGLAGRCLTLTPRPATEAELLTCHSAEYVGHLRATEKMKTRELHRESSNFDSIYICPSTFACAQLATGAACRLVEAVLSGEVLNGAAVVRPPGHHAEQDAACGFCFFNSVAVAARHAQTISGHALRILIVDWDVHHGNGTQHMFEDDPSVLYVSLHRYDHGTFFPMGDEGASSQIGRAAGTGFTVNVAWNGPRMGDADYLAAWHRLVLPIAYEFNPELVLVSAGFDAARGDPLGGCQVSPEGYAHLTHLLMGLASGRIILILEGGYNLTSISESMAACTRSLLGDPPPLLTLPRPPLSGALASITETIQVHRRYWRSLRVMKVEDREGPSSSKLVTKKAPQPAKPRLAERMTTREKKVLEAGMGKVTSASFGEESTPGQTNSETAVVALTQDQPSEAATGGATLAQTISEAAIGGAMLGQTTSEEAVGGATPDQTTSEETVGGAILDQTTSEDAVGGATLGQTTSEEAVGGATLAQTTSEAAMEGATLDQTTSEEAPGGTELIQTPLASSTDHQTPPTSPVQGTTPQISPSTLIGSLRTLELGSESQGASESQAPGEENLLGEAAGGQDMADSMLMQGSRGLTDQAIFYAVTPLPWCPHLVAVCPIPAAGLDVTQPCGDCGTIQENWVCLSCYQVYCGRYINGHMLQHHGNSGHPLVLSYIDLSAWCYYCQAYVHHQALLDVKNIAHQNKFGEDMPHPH
Summary of the method: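 U937 cells were treated for 24 h. Total protein extract (50 µg) was run on a 10% polyacrylamide gel and blotted for acetylated α-tubulin (1:500), with total ERK as the loading control.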

U-937 [8] = assay: Induction of p21waf1/CIP1 expression in human U937 cells after 24 hrs by Western blot analysis; assay type: functional, cell-based
Summary of the method: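 U937 cells were treated for 24 h. Total protein extracts (50 µg) were run on a 15% polyacrylamide gel and blotted for p21 (1:500), with tubulin as the loading control.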

U-937 [9] = assay: Increase in granulocytic differentiation in human U937 cells assessed as CD11c expression at 0.5 uM after 28 hrs by FACS analysis; assay type: functional, cell-based; summary of the method: as §4

SMILES	IC50 (PC-3)	IC50 (HCT-116)	IC50 (HepG2)	IC50 (Histone deacetylase 1)	IC50 (Histone deacetylase 4)	Ratio IC50 (Homo sapiens)	IC50 (Histone deacetylase)	IC50 (A549)	Activity [7]	Activity (U-937 [1])	Activity (U-937 [2])	Activity (U-937 [3])	Activity (U-937 [4])	Activity (U-937 [5])	Activity (U-937 [6])	Activity (U-937 [8])	Activity (U-937 [9])
Nc1ccccc1NC(=O)c1ccc(CNC(=O)OCc2cccnc2)cc1 [ENTINOSTAT]	59.1 µM	27500 nM	60.1 µM														
O=C(CCCCCCC(=O)Nc1ccccc1C(=O)NO)Nc1ccccc1	8.17 µM	2690 nM	63.5 µM	0.59 µM	0.55 µM	1.01	0.042 µM										
COc1cccc(/C=C/c2ccc(C(=O)NO)o2)c1O	35.1 µM			50.1 µM	42.8 µM	1.17											
O=C(NO)c1ccc(/C=C/c2ccccc2O)o1	91.3 µM	5100 nM	54 µM	47.1 µM	74.2 µM	0.63		79.2 µM		Active	Active	inactive					
O=C(/C=C/c1ccc(/C=C/C(=O)c2cc(Cl)ccc2Cl)o1)NO	24.7 µM	4120 nM	48.3 µM	4.72 µM	4.31 µM	1.1		27.1 µM	Active						Active	Active	
O=C(/C=C/c1ccc(/C=C/C(=O)c2cccc(Cl)c2)o1)NO	9.6 µM	1510 nM	54.5 µM	12.6 µM	12.9 µM	1		18.9 µM	Active					Active	Active	Active	
O=C(NO)c1ccc(/C=C/c2ccc3c(c2)OCO3)o1	45.9 µM	4980 nM	33.6 µM	29.6 µM	85.6 µM	0.34		63.6 µM									
O=C(/C=C/c1ccc(/C=C/C(=O)c2ccc(F)cc2)o1)NO	40.1 µM	2820 nM	12 µM	15 µM	7.68 µM	2			Active					Active	Active	Active	
O=C(NO)c1ccc(/C=C/c2ccc(O)cc2)o1	21.8 µM	2730 nM	20.9 µM	43.1 µM	57.1 µM	0.76		86.4 µM		Active	Active	inactive					

The next lines start with results.

IC50 (PC-3)	IC50 (HCT-116)	IC50 (HepG2)	IC50 (Histone deacetylase 1)	IC50 (Histone deacetylase 4)	Ratio IC50 (Homo sapiens)	IC50 (Histone deacetylase)	IC50 (A549)	Activity [7]	SMILES	Activity (U-937 [1])	Activity (U-937 [2])	Activity (U-937 [3])	Activity (U-937 [4])	Activity (U-937 [5])	Activity (U-937 [6])	Activity (U-937 [8])	Activity (U-937 [9])
16 µM	540 nM	16 µM	13.2 µM	1.1 µM	11.9		48.6 µM		Cc1ccc(C(=O)/C=C/c2ccc(/C=C/C(=O)NO)o2)cc1				Active	Active			
16.2 µM	6730 nM	13.5 µM	4.29 µM	8.19 µM	0.5		88.1 µM	Active	O=C(/C=C/c1ccc(/C=C/C(=O)c2ccc(Cl)cc2Cl)o1)NO				Active	Active		Active	
2.73 µM		0.62 µM					13.1 µM		CC(=O)O[C@H]1C(=O)[C@@]2(C)[C@H]([C@H](OC(=O)c3ccccc3)[C@]3(O)C[C@H](OC(=O)[C@H](O)[C@@H](NC(=O)c4ccccc4)c4ccccc4)C(C)=C1C3(C)C)[C@]1(OC(C)=O)CO[C@@H]1C[C@@H]2O [PACLITAXEL]								
3.2 µM		31.7 µM	49.1 µM	50.6 µM	0.97		46.3 µM		CN(C)c1ccc(/C=C/c2ccc(C(=O)NO)o2)cc1							Active	Active
1.35 µM	2010 nM	6.74 µM	15.7 µM	6.03 µM	2.6		98.1 µM	Active	O=C(/C=C/c1ccc(/C=C/C(=O)c2ccc(Cl)cc2)o1)NO						Active	Active	
15.1 µM	2220 nM	9.93 µM	3.77 µM	4.38 µM	0.9	0.63 µM	29.4 µM	Active	O=C(/C=C/c1ccc(/C=C/C(=O)c2ccc3ccccc3c2)o1)NO					Active	Active	Active	
39.2 µM	3390 nM	37.2 µM	25.3 µM	49.3 µM	0.51		23.6 µM		O=C(NO)c1ccc(/C=C/c2cccc(Cl)c2Cl)o1								
2.27 µM	490 nM	35.9 µM	24.1 µM	4.89 µM	4.9		56.7 µM	Active	CC(C)c1ccc(C(=O)/C=C/c2ccc(/C=C/C(=O)NO)o2)cc1						Active	Active	
36.3 µM	2060 nM	6.22 µM	11 µM	4.04 µM	2.7			Active	COc1ccc2cc(C(=O)/C=C/c3ccc(/C=C/C(=O)NO)o3)ccc2c1				Active	Active		Active	
